The values below come from ChEMBL document CHEMBL1806372, “Cytotoxic ring A-modified steroid analogues derived from Grundmann's ketone” (Eur J Med Chem, 2011).

The subject of one assay is Staphylococcus equorum. The experiment in a line: Antibacterial activity against Staphylococcus equorum assessed as zone of inhibition at 5 uL and 32 degC after 36 hrs at by disk diffusion method. It counts as functional. A digest of the protocol: (§1)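 Disc diffusion on AC agar, each strain spread evenly over the medium; test compounds given as 1% (w/v) DMSO solutions. Plates covered and incubated 36 h at 32 °C, then the diameter of the zone of inhibited growth measured in mm. Tetracycline served as antibacterial reference.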

Assay [1] is described as follows: Antibacterial activity against Pseudomonas antimicrobica assessed as zone of inhibition at 5 uL and 32 degC after 36 hrs by disk diffusion method. It counts as functional, Burkholderia gladioli. A digest of the protocol: as §1
The next assay concerns Escherichia coli. The experiment in a line: Antibacterial activity against Escherichia coli assessed as zone of inhibition at 5 uL and 32 degC after 36 hrs by disk diffusion method. It counts as functional. The essentials: as §1
The test system of a further assay is Streptococcus entericus. The experiment in a line: Antibacterial activity against Streptococcus entericus assessed as zone of inhibition at 5 uL and 32 degC after 36 hrs by disk diffusion method. The assay is classed as functional. A digest of the protocol:
as §1

Assay [2] in a line: Antifungal activity against Hyphopichia burtonii assessed as zone of inhibition at 5 uL and 28 degC after 36 hrs by disk diffusion method. The assay is classed as functional. A digest of the protocol:
(§2)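 Agar disc diffusion with the test compound applied as a 1% (w/v) DMSO solution. Yeasts were grown on AC agar and Aspergillus niger on potato dextrose broth agar, each strain spread evenly. Plates were covered and kept 36 h at 28 °C, and the inhibition zone diameter was read in mm. Clotrimazole served as reference.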

Another assay concerns Nakaseomyces glabratus. The assay can be described thus: Antifungal activity against Candida glabrata assessed as zone of inhibition at 5 uL and 28 degC after 36 hrs by disk diffusion method. It counts as functional. A digest of the protocol: as §2
The subject of the next assay is Yarrowia lipolytica. The experiment in a line: Antifungal activity against Yarrowia lipolytica assessed as zone of inhibition at 5 uL and 28 degC after 36 hrs by disk diffusion method. It counts as functional. A digest of the protocol: as §2
In a further assay the test system is Aspergillus niger. The experiment in a line: Antifungal activity against Aspergillus niger assessed as zone of inhibition at 5 uL and 28 degC after 36 hrs by disk diffusion method. It counts as functional. A digest of the protocol: as §2
A further assay deals with HL-60. The assay can be described thus: Cytotoxicity against human HL60 cells after 24 hrs by MTT assay. It counts as functional, cell-based. The settings on record: HL-60, 24 h. A digest of the protocol: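 HL-60 cells kept in RPMI 1640 with 10% FBS, no antibiotics, 37 °C, humidified 5% CO2. Cells (9 × 10^5 cells/mL) exposed to compound in 96-well plates for 24 h at 37 °C. MTT in PBS (5 mg/mL) added for 2 h, then DMSO, shaken 1 h and read photometrically. IC50 determined; cisplatin reference.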

SMILES strings stand for the structures. The source made the active and inactive calls. The rule behind the calls is not given here.

With `CN(C)[C@@H]1C(O)=C(C(N)=O)C(=O)[C@@]2(O)C(O)=C3C(=O)c4c(O)cccc4[C@@](C)(O)[C@H]3C[C@@H]12` [TETRACYCLINE], the “diameter of the inhibition zone (DIZ)” value in the assay on Staphylococcus equorum was found to be 30 mm; in assay [1] it was 25 mm; in the assay on Escherichia coli, 30 mm; in the assay with Streptococcus entericus it was 22 mm.
`Clc1ccccc1C(c1ccccc1)(c1ccccc1)n1ccnc1` [CLOTRIMAZOLE]: the inhibition zone (IZ) in [2] worked out at 20 mm. Besides, the figures for the “diameter of the inhibition zone (DIZ)” value in the assay on Nakaseomyces glabratus, with Yarrowia lipolytica and in the assay on Aspergillus niger were 18 mm, 18 mm and 13 mm, respectively.
As to `CC(C)CCC[C@@H](C)[C@H]1CC[C@H]2C3=CCn4c(=O)c5ccccc5c(=O)n4[C@@H]3CC[C@]12C`, the “diameter of the inhibition zone (DIZ)” value with Staphylococcus equorum, with Escherichia coli, in the assay with Streptococcus entericus, in the assay on Yarrowia lipolytica and with Aspergillus niger was “inactive” in each case. For the same compound, the “diameter of the inhibition zone (DIZ)” value in [1] stood at 7 mm; in the assay on Nakaseomyces glabratus, 10 mm. Moreover, in assay [2], the inhibition zone (IZ) is 7 mm. The same compound had an IC50 with HL-60 of 17 µM.
`CC(C)CCC[C@@H](C)[C@H]1CC[C@H]2C(C#CCCO)=CCC[C@]12C`: the “diameter of the inhibition zone (DIZ)” value with Staphylococcus equorum is given as 6 mm; in assay [1], 11 mm; in the assay on Escherichia coli it was 10 mm; in the assay with Streptococcus entericus it was 14 mm; in the assay with Nakaseomyces glabratus it was 10 mm. For the same compound, in [2], the inhibition zone (IZ) was determined as 11 mm. In addition, the “diameter of the inhibition zone (DIZ)” value with Yarrowia lipolytica and in the assay on Aspergillus niger was “inactive” in each case. This compound came in with an IC50 in the assay with HL-60 of 38 µM.
As for `CC(C)CCC[C@@H](C)[C@H]1CC[C@H]2C(C#CCCN3C(=O)C=CC3=O)=CCC[C@]12C`, the “diameter of the inhibition zone (DIZ)” value came to 11 mm in the assay on Staphylococcus equorum; 13 mm in assay [1]; 15 mm in the assay on Escherichia coli; 15 mm in the assay with Streptococcus entericus; 10 mm with Nakaseomyces glabratus. Moreover, in assay [2], the inhibition zone (IZ) was 12 mm. For the same compound, the “diameter of the inhibition zone (DIZ)” value in the assay on Yarrowia lipolytica and in the assay with Aspergillus niger was “inactive” in each case. Half-maximal inhibition with HL-60 (IC50) was put at 46 µM.
`CC(C)CCC[C@@H](C)[C@H]1CC[C@H]2C(/C=C/CO)=CCC[C@]12C`: the “diameter of the inhibition zone (DIZ)” value was determined as 12 mm with Staphylococcus equorum; 18 mm in assay [1]; 10 mm with Escherichia coli; 14 mm in the assay on Streptococcus entericus; 18 mm with Nakaseomyces glabratus. In addition, the inhibition zone (IZ) in assay [2] worked out at 22 mm. Further, the “diameter of the inhibition zone (DIZ)” value with Yarrowia lipolytica and with Aspergillus niger was “inactive” throughout. This compound also showed a concentration for half-maximal inhibition (IC50) in the assay with HL-60 of 32 µM.
Regarding `CC(C)CCC[C@@H](C)[C@H]1CC[C@H]2C3=CC[C@@H]4C(=O)N(C)C(=O)[C@@H]4[C@@H]3CC[C@]12C`, the “diameter of the inhibition zone (DIZ)” value with Staphylococcus equorum, in the assay with Yarrowia lipolytica and in the assay on Aspergillus niger was “inactive” in each case. In addition, the “diameter of the inhibition zone (DIZ)” value in [1] turned out to be 7 mm; in the assay on Escherichia coli it was 10 mm; in the assay on Streptococcus entericus, 10 mm; with Nakaseomyces glabratus it was 10 mm. For the same compound, in assay [2], the inhibition zone (IZ) turned out to be 14 mm. The same compound registered an IC50 in the assay with HL-60 of 15 µM.
In the case of `CC(C)CCC[C@@H](C)[C@H]1CC[C@H]2C3=CC[C@@H]4C(=O)OC(=O)[C@@H]4[C@@H]3CC[C@]12C`, the “diameter of the inhibition zone (DIZ)” value in the assay on Staphylococcus equorum, with Yarrowia lipolytica and in the assay with Aspergillus niger was “inactive” throughout. Moreover, the “diameter of the inhibition zone (DIZ)” value amounted to 10 mm in assay [1], 7 mm in the assay with Escherichia coli, 12 mm in the assay with Streptococcus entericus and 8 mm in the assay with Nakaseomyces glabratus. Moreover, in [2], the inhibition zone (IZ) is 10 mm. For the same compound, the IC50 in the assay with HL-60 turned out to be 30 µM.
Turning to `CC(C)CCC[C@@H](C)[C@H]1CC[C@H]2C3=CC[C@@H]4C(=O)NC(=O)[C@@H]4[C@@H]3CC[C@]12C`, the “diameter of the inhibition zone (DIZ)” value in the assay with Staphylococcus equorum is given as 14 mm; in [1], 11 mm; in the assay with Escherichia coli it was 24 mm; in the assay with Streptococcus entericus, 15 mm; in the assay with Nakaseomyces glabratus, 15 mm. Besides, the “diameter of the inhibition zone (DIZ)” value (in assay [2]; in the assay with Yarrowia lipolytica; in the assay with Aspergillus niger) was “inactive” each time. Besides, half-maximal inhibition in the assay on HL-60 (IC50) required 16 µM.
Take `CCN1C(=O)[C@H]2[C@H](CC=C3[C@H]2CC[C@]2(C)[C@@H]([C@H](C)CCCC(C)C)CC[C@@H]32)C1=O`: the “diameter of the inhibition zone (DIZ)” value in the assay on Staphylococcus equorum amounted to 8 mm; in assay [1], 7 mm; in the assay with Escherichia coli, 7 mm; in the assay on Streptococcus entericus, 11 mm; with Nakaseomyces glabratus, 8 mm. For the same compound, in [2], the inhibition zone (IZ) was 7 mm. For the same compound, the “diameter of the inhibition zone (DIZ)” value in the assay with Yarrowia lipolytica and with Aspergillus niger was “inactive” in each case. In the assay with HL-60, this compound yielded an IC50 of 13 µM.
Regarding `CCCN1C(=O)[C@H]2[C@H](CC=C3[C@H]2CC[C@]2(C)[C@@H]([C@H](C)CCCC(C)C)CC[C@@H]32)C1=O`, the “diameter of the inhibition zone (DIZ)” value in the assay with Staphylococcus equorum and in the assay with Aspergillus niger was “inactive” throughout. Also, the “diameter of the inhibition zone (DIZ)” value came out at 7 mm in assay [1]; 7 mm in the assay with Escherichia coli; 7 mm in the assay on Streptococcus entericus; 6 mm in the assay on Nakaseomyces glabratus; 10 mm with Yarrowia lipolytica. In addition, in [2], the inhibition zone (IZ) amounted to 14 mm. Besides, in the assay with HL-60, inhibition was half-maximal at 7 µM (IC50).
As to `CC(C)CCC[C@@H](C)[C@H]1CC[C@H]2C(/C=C/CN3C(=O)C=CC3=O)=CCC[C@]12C`, the “diameter of the inhibition zone (DIZ)” value in the assay with Staphylococcus equorum was 11 mm; in assay [1], 10 mm; in the assay on Escherichia coli it was 9 mm; in the assay on Streptococcus entericus, 15 mm; in the assay with Nakaseomyces glabratus, 7 mm. Besides, the inhibition zone (IZ) in assay [2] turned out to be 8 mm. Moreover, the “diameter of the inhibition zone (DIZ)” value in the assay on Yarrowia lipolytica and with Aspergillus niger was “inactive” in each case. The IC50 with HL-60 was 32 µM.
Compound `CC(C)CCC[C@@H](C)[C@H]1CC[C@H]2C(CCCCO)CCC[C@]12C` (mixture of isomers) returned an IC50 in the assay with HL-60 of 13 µM. This counts as double-digit micromolar.
